ChEMBL document CHEMBL1126048, “Synthesis and pharmacological investigation of the enantiomers of muscarone and allomuscarone” (J Med Chem, 1992)

Legend:
[1] = organism: Rattus norvegicus; experiment: Hill coefficient for affinity to M2 muscarinic receptor of rat cerebral cortex
[2] = organism: Rattus norvegicus; experiment: In vitro potency against muscarinic preparation from rat jejunum.; type: functional
Summary of the method: (§1)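 Isolated tissues: guinea pig atria, ileum and trachea, and rat jejunum and bladder. Agonist concentration–response curves were run, with potency expressed as −log EC50. Values are means ± SEM of six to nine experiments.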

[3] = organism: Rattus norvegicus; experiment: Hill coefficient for affinity to M1 muscarinic receptor of rat cerebral cortex
[4] = organism: Rattus norvegicus; experiment: In vitro potency against muscarinic preparation from rat bladder.; type: functional; summary of the method: as §1
[5] = organism: Cavia porcellus; experiment: In vitro potency against muscarinic preparation from guinea pig atria.; type: functional; summary of the method: as §1
[6] = organism: Cavia porcellus; experiment: In vitro potency against muscarinic preparation from guinea pig ileum.; type: functional; summary of the method: as §1
[7] = organism: Rattus norvegicus; experiment: Hill coefficient for affinity to M3 muscarinic receptor of rat cerebral cortex
[8] = target: T1, Muscarinic acetylcholine receptor M1 (Rattus norvegicus) (UniProt P08482); details: Cerebral cortex
T1 sequence (whole entry): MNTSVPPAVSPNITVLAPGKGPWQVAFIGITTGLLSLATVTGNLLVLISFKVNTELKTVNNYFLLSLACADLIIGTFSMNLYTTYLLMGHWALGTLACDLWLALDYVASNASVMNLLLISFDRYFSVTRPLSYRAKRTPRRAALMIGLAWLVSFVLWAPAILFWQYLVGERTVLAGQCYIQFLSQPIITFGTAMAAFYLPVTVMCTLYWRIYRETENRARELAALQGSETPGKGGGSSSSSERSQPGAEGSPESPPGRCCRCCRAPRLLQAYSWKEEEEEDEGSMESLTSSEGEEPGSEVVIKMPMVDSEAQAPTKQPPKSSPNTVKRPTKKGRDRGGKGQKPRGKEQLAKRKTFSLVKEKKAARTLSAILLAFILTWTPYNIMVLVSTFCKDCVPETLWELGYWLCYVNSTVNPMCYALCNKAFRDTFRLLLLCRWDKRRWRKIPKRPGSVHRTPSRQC

[9] = organism: Cavia porcellus; experiment: In vitro potency against muscarinic preparation from guinea pig trachea.; type: functional; summary of the method: as §1
[10] = organism: Cavia porcellus; experiment: In vitro potency against muscarinic preparation from guinea pig trachea; type: functional; summary of the method: as §1
[11] = organism: Cavia porcellus; experiment: In vitro potency against muscarinic preparation from guinea pig atria; type: functional; summary of the method: as §1
[12] = organism: Rattus norvegicus; experiment: In vitro potency against muscarinic preparation from rat jejunum; type: functional; summary of the method: as §1
[13] = organism: Cavia porcellus; experiment: In vitro potency against muscarinic preparation from guinea pig ileum; type: functional; summary of the method: as §1
[14] = target: T1, Muscarinic acetylcholine receptor M1 (Rattus norvegicus); details: Cerebral cortex; remark: listed apart in the source

`C[C@H]1O[C@H](C[N+](C)(C)C)CC1=O.[I-]` was tested, and the nH [1] was 0.63, the EC50 [2] was 661 nM and the nH [3] was 0.89. The EC50 [4] was 2000 nM, the EC50 [5] was 229 nM and the EC50 [6] was 148 nM. The nH [7] was 0.9.

Molecule `C[C@@H]1O[C@@H](C[N+](C)(C)C)CC1=O.[I-]` has a nH [1] of 0.58, an EC50 [2] of 20.4 nM and a nH [3] of 0.74. The EC50 [4] was 105 nM, the EC50 [5] was 5.13 nM and the EC50 [6] was 3.47 nM. The nH [7] was 0.92.

`C[C@@H]1O[C@H](C[N+](C)(C)C)C[C@H]1O` gave an EC50 [5] of 20.4 nM, an EC50 [6] of 7.41 nM and a nH [8] of 1.

Molecule `C[C@H]1O[C@@H](C[N+](C)(C)C)CC1=O.[I-]` has a nH [1] of 0.6, a nH [3] of 1 and an EC50 [9] of 490 nM. The EC50 [4] was 3550 nM, the EC50 [5] was 501 nM and the EC50 [6] was 302 nM. It also gave a nH [7] of 1.

Molecule `C[C@@H]1O[C@H](C[N+](C)(C)C)CC1=O.[I-]` has a nH [1] of 0.58, a nH [3] of 0.79 and an EC50 [10] of 1.12 nM. The EC50 [11] was 1.2 nM, the EC50 [12] was 7.41 nM and the nH [7] was 0.78. The EC50 [13] was 0.794 nM.

In the case of `C[C@H]1O[C@@H](C[N+](C)(C)C)C[C@@H]1O`, the nH [14] is reported as 0.76, the EC50 [5] is reported as 6760 nM and the EC50 [6] is reported as 2400 nM.
